Results pooled from the literature.
Organism: Human immunodeficiency virus 1
Read-out: viral replication

`O=[N+]([O-])c1cccc(-c2nc3c4cc(I)ccc4c4ccccc4c3[nH]2)c1` has an IC50 of 14.2 µM (inhibitor; human PBMC; 7 days).
With `O=c1cc(-c2ccc(O)c(O)c2)oc2cc(O)cc(O)c12` the EC50 was 12.7 µM (inhibitor; human PBMC; 6 days).
`O=c1oc2c(O)c(O)cc3c(=O)oc4c(O)c(O)cc1c4c23` has an IC50 of 18.8 µg/mL (inhibitor, luciferase; TZM-bl; 48 h).
`OCc1cc(C(O)CNCCCCCCOCCCCc2ccccc2)ccc1O` (stereo not shown) has an EC50 of 20 µM (inhibitor; TZM-bl).
`Cc1cn([C@H]2C[C@H](N=[N+]=[N-])[C@@H](CO)O2)c(=O)[nH]c1=O` gave an IC50 of 0.094 µg/mL (inhibitor; CEM-GFP; 8 days).
For `O=C(O)c1cc(F)cc(Cn2ccc3ccc(-c4ccc5ccn(Cc6cccc(OC(F)(F)F)c6)c5c4)cc32)c1`, the IC50 was 2 µM (inhibitor; IIIB).
`CCOC(=O)c1cccc(Cn2ccc3ccc(-c4ccc5ccn(Cc6cccc(C(=O)O)c6)c5c4)cc32)c1` has an IC90 of 28.9 µM (inhibitor; MAGI, BAL).
`CC(C)(C)NC(=O)[C@@H]1C[C@@H]2CCCC[C@@H]2CN1C[C@@H](O)[C@H](Cc1ccccc1)NC(=O)[C@H](CC(N)=O)NC(=O)c1ccc2ccccc2n1` gave an IC50 of 0.019 µM (MT2).
For `COC(=O)c1cccc(Cn2ccc3ccc(-c4ccc5ccn(Cc6cccc(C(=O)O)c6)c5c4)cc32)c1`, the IC90 was 38.4 µM (inhibitor; MAGI, BAL).
`COc1ccccc1CN[C@H]1C2CCN(CC2)[C@H]1C(c1ccccc1)c1ccccc1` gave an IC50 of 15.2 µM (ELISA; human PBMC, BAL; 7 days).
`O=c1cc(-c2ccccc2)oc2cc(O)cc(O)c12` gave an EC50 of 9.2 µM (inhibitor; human PBMC; 6 days).
`O=c1[nH]cc(C(c2cccc(C(c3c[nH]c(=O)[nH]c3=O)c3c[nH]c(=O)[nH]c3=O)c2)c2c[nH]c(=O)[nH]c2=O)c(=O)[nH]1` gave an inhibition of 20% (inhibitor, ELISA; 1 µg/mL).
The IC50 of `CC(C)C[C@H](NC(=O)[C@@H](NC(=O)[C@@H]1CCCN1C(=O)[C@@H](NC(=O)[C@H](CO)NC(=O)[C@@H](NC(=O)[C@H](CCC(N)=O)NC(=O)[C@@H]1CCCN1C(=O)[C@@H](NC(=O)[C@H](CCCCN)NC(=O)[C@H](CCCCN)NC(=O)[C@@H](NC(=O)[C@H](Cc1ccc(O)cc1)NC(=O)[C@H](CCCNC(=N)N)NC(=O)[C@@H](NC(=O)[C@@H](N)CC(C)C)C(C)C)[C@@H](C)O)C(C)C)C(C)C)[C@@H](C)O)[C@@H](C)O)C(=O)O` is reported as > 10 µM (inhibitor; TZM-bl).
The EC50 of `O=c1cc(-c2ccc(O)cc2)oc2cc(O)cc(O)c12` is reported as 5 µM (inhibitor; human PBMC; 6 days).
With `C[C@@H](O[C@H]1OCCN(Cc2n[nH]c(=O)[nH]2)[C@H]1c1ccc(F)cc1)c1cc(C(F)(F)F)cc(C(F)(F)F)c1` the IC50 was 5.7 µM (inhibitor, ELISA; human PBMC, NL43; 7 days).
`O=C(O)c1cc(O)c(O)c(O)c1` gave an IC50 of 0.36 µg/mL (inhibitor, luciferase; TZM-bl; 48 h).
